Assay results reported in ChEMBL document CHEMBL1268907, “Synthesis and evaluation of benzoxazole derivatives as 5-lipoxygenase inhibitors” (Bioorg Med Chem, 2010).
Each block holds one compound with its values, some of them ahead of it. Calls of active or inactive are those of the source. The rule behind the calls is not given here.

Assays:
[1] = molecular target: T1, Polyunsaturated fatty acid 5-lipoxygenase (Mus musculus, UniProt P48999); assay: Inhibition of 5-lipoxygenase in BALB/c mouse BMMC assessed as LTC4 release after 20 mins by enzyme immunoassay
T1 sequence (P48999 whole entry): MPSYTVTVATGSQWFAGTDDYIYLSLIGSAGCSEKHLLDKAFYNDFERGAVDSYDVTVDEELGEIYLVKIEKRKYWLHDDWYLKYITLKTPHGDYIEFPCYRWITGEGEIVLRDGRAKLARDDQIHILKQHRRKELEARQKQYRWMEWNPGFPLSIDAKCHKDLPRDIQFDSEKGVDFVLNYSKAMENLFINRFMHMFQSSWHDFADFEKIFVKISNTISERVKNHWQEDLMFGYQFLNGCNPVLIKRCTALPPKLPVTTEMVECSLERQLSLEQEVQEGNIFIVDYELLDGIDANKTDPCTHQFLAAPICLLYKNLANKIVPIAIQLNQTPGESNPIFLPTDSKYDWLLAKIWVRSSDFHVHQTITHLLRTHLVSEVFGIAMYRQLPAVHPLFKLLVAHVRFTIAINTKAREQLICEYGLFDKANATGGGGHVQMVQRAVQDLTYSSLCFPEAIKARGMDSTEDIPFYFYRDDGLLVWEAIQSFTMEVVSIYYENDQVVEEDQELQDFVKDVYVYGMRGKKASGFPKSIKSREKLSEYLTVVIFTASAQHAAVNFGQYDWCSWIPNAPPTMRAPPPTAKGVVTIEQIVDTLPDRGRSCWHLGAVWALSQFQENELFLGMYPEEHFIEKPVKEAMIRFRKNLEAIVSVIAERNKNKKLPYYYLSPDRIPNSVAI
Outline: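 Bone marrow mast cells from male Balb/c mice, cultured up to 4 weeks in enriched RPMI + 10% FBS + IL-3 (2 ng/mL); >98% purity by toluidine blue staining. Cells at 1×10^6/mL pre-incubated with compound in DMSO (final <0.5%) for 30 min at 37 °C, then stimulated with SCF 100 ng/mL for 20 min. Supernatant LTC4 measured by EIA in triplicate; % reduction calculated.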

Mus musculus [2] = assay: Antiasthamatic activity against ovalbumin-induced airway hyperresponsiveness mouse model assessed as reduction of increase in penh value at 30 mg/kg, po administered 24 hrs after last ovalbumin challenge measured after 24 hrs by plethysmography; assay type: functional, organism-based; set-up: dose 30 mg/kg
Outline: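 OVA/alum-sensitized mice (i.p., days 0 and 11) challenged with 1% OVA aerosol, given 30 mg/kg orally. 24 h after final aerosol, whole-body plethysmography was run: PBS aerosol, then methacholine 12.5, 25 and 50 mg/mL for 3 min each, with 5 min recording per step. Peak Penh at each dose expressed as % of basal PBS Penh.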

Mus musculus [3] = assay: Antiasthamatic activity against ovalbumin-induced airway hyperresponsiveness mouse model assessed as reduction of mononuclear cells infiltration at 30 mg/kg, po measured 48 hrs after ovalbumin challenge; assay type: functional, organism-based; set-up: dose 30 mg/kg
Outline: (§1)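 Mice sensitized i.p. with OVA/alum on days 0 and 11 and challenged with 1% OVA aerosol on days 19–21 and 25. Oral dosing at 30 mg/kg. Lungs taken 48 h after last challenge, fixed 24 h in 10% neutral-buffered formalin, paraffin-embedded, cut at 4 µm and H&E stained. Peribronchial/perivascular infiltration scored 0–3 blind by two independent investigators.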

Mus musculus [4] = assay: Antiasthamatic activity against ovalbumin-induced airway hyperresponsiveness mouse model assessed as reduction of eosinophils infiltration at 30 mg/kg, po measured 48 hrs after ovalbumin challenge; assay type: functional, organism-based; set-up: dose 30 mg/kg; outline: as §1
Mus musculus [5] = assay: Antiasthamatic activity against ovalbumin-induced airway hyperresponsiveness mouse model assessed as reduction of plasma IgE level at 30 mg/kg, po measured 48 hrs after ovalbumin challenge (reference value: 41.82 +/- 10.57 ng/ml); assay type: functional
Mus musculus [6] = assay: Antiasthamatic activity against ovalbumin-induced airway hyperresponsiveness mouse model assessed as reduction of bronchoalveolar lavage fluid IL-4 level at 30 mg/kg, po measured 48 hrs after ovalbumin challenge; assay type: functional, Lung
Outline: (§2)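 OVA sensitization i.p. (20 µg OVA with 2 mg aluminum hydroxide in PBS pH 7.4, days 0 and 11), then airway challenge with 1% OVA aerosol for 20 min on days 19, 20, 21 and 25. Compound given orally at 30 mg/kg. BALF collected 48 h after last challenge by three 0.5 mL ice-cold PBS lavages and centrifuged. IL-4, IL-5 and IL-13 measured by mouse ELISA (detection limit 250 pg/mL). n = 5–6 per group, mean ± SEM.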

Mus musculus [7] = assay: Antiasthamatic activity against ovalbumin-induced airway hyperresponsiveness mouse model assessed as reduction of bronchoalveolar lavage fluid IL-5 level at 30 mg/kg, po measured 48 hrs after ovalbumin challenge; assay type: functional, Lung; outline: as §2
Mus musculus [8] = assay: Antiasthamatic activity against ovalbumin-induced airway hyperresponsiveness mouse model assessed as reduction of bronchoalveolar lavage fluid IL-13 level at 30 mg/kg, po measured 48 hrs after ovalbumin challenge; assay type: functional, Lung; outline: as §2

IC50 [1]: 2.77 µM
SMILES: COc1ccc2oc(Nc3ccc(SC)cc3)nc2c1

IC50 [1]: 2.64 µM
SMILES: COc1ccc2oc(Nc3ccc(C(C)C)cc3)nc2c1

IC50 [1]: 2.03 µM
SMILES: COc1ccc2oc(Nc3cccc(Br)c3)nc2c1

IC50 [1]: 7.31 µM
SMILES: CSc1ccc(Nc2nc3cc(C)ccc3o2)cc1

IC50 [1]: 5.66 µM
SMILES: CCc1ccccc1Nc1nc2cc(C)ccc2o1

IC50 [1]: 4.5 µM
SMILES: Clc1ccc2oc(Nc3ccccc3)nc2c1

IC50 [1]: 7.88 µM
SMILES: COc1ccc2oc(Nc3ccccc3)nc2c1

SMILES: CCc1ccc(Nc2nc3cc(Cl)ccc3o2)cc1
Activity (Mus musculus [2]): Active
Activity (Mus musculus [3]): Active
Activity (Mus musculus [4]): Active
Activity (Mus musculus [5]): 25.44 ng/mL
Activity (Mus musculus [6]): 163.49 ng/mL
Activity (Mus musculus [7]): 110.91 ng/mL
Activity (Mus musculus [8]): 71.91 ng/mL

IC50 [1]: 4.6 µM
SMILES: Cc1ccc2oc(Nc3ccccc3)nc2c1

IC50 [1]: 6.83 µM
SMILES: COc1cccc(Nc2nc3cc(C)ccc3o2)c1

IC50 [1]: 0.12 µM
SMILES: CCc1ccc(Nc2nc3cc(C)ccc3o2)cc1
Activity (Mus musculus [2]): Active
Activity (Mus musculus [3]): Active
Activity (Mus musculus [4]): Active
Activity (Mus musculus [5]): 19.21 ng/mL
Activity (Mus musculus [6]): 198.34 ng/mL
Activity (Mus musculus [7]): 116.92 ng/mL
Activity (Mus musculus [8]): 64.3 ng/mL
